Data published in ChEMBL document CHEMBL2407075, “Sulphonamido-quinoxalines: search for anticancer agent” (Eur J Med Chem, 2013).

Assays:
Type in all cases: functional
NCI-H522 [1] = assay: Growth inhibition of human NCI-H522 cells assessed as cell growth at 10^-8 M after 48 hrs by sulforhodamine B assay; settings: NCI-H522, 48 h, read-out: Activity
OVCAR-5 [2] = assay: Growth inhibition of human OVCAR5 cells after 48 hrs by sulforhodamine B assay; settings: OVCAR-5, 48 h; for CC50: read-out: LC50 (the source's name)
Summary of the method: (§1)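 Adherent cells in RPMI 1640 with 5% FBS and 2 mM L-glutamine were plated at 5000–40,000 cells/well and grown 24 h. Five concentrations (0.01–100 µM, DMSO stock) were added for 48 h at 37 °C. Cells were fixed with cold TCA (10% final) and stained with SRB, read at 515 nm. GI50 came from log concentration–growth curves against time-zero and control plates.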

SF-268 = assay: Growth inhibition of human SF268 cells assessed as cell growth at 10^-6 M after 48 hrs by sulforhodamine B assay; settings: SF-268, 48 h, read-out: Activity
U-251 = assay: Growth inhibition of human U251 cells assessed as cell growth at 10^-7 M after 48 hrs by sulforhodamine B assay; settings: U-251, 48 h, read-out: Activity
NCI-H23 [3] = assay: Growth inhibition of human NCI-H23 cells after 48 hrs by sulforhodamine B assay; settings: NCI-H23, 48 h; for CC50: read-out: LC50 (the source's name)
Summary of the method: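 Five-dose NCI 60 screen at 0.01, 0.1, 1, 10 and 100 µM, 48 h exposure after 24 h preincubation, in RPMI 1640 with 5% FBS and 2 mM glutamine. Fixed with TCA (10% final for adherent cells, 16% for suspension cells), stained with SRB, A515 read. Percent growth uses time-zero (Tz), control and treated plates. GI50, TGI and LC50 are read from the dose-response curves.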

M14 [4] = assay: Growth inhibition of human M14 cells assessed as cell growth at 10^-8 M after 48 hrs by sulforhodamine B assay; settings: M14, 48 h, read-out: Activity
SN12C [5] = assay: Growth inhibition of human SN12C cells assessed as cell growth at 10^-6 M after 48 hrs by sulforhodamine B assay; settings: read-out: Activity
CAKI-1 [6] = assay: Growth inhibition of human CAKI-1 cells assessed as cell growth at 10^-6 M after 48 hrs by sulforhodamine B assay; settings: CAKI-1, 48 h, read-out: Activity
Summary of the method: (§2)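 Five-dose NCI-60 run (0.01, 0.1, 1, 10 and 100 µM, as 10-fold dilutions from a DMSO stock made at 400× the top final level). Cells were grown in RPMI 1640 with 5% FBS and 2 mM glutamine and plated for 24 h. They were then exposed for 48 h at 37 °C and 5% CO2. TCA fixation was followed by SRB staining with A515 read-out. Percent growth was taken relative to time-zero and control plates.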

NCI-H23 [7] = assay: Growth inhibition of human NCI-H23 cells assessed as cell growth at 10^-4 M after 48 hrs by sulforhodamine B assay; settings: NCI-H23, 48 h, read-out: Activity
NCI-H322M = assay: Growth inhibition of human NCI-H322M cells assessed as cell growth at 10^-5 M after 48 hrs by sulforhodamine B assay; settings: read-out: Activity
HCT-116 [8] = assay: Growth inhibition of human HCT116 cells assessed as cell growth at 10^-7 M after 48 hrs by sulforhodamine B assay; settings: HCT-116, 48 h, read-out: Activity
Summary of the method: (§3)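 Five-dose screen at NCI. Cells in RPMI 1640 with 5% FBS and 2 mM L-glutamine, seeded at 5000–40,000 cells/well and grown 24 h at 37 °C, 5% CO2 before dosing, with time-zero plates TCA-fixed. Drug diluted from DMSO stock to 0.01, 0.1, 1, 10 and 100 µM final, 48 h. Cells fixed with cold TCA (10% final), stained with 0.4% SRB and read at 515 nm. Percent growth from Tz, control and test absorbances; GI50, TGI and LC50 from dose-response curves.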

SNB-19 [9] = assay: Growth inhibition of human SNB19 cells assessed as cell growth at 10^-6 M after 48 hrs by sulforhodamine B assay; settings: SNB-19, 48 h, read-out: Activity
A498 = assay: Growth inhibition of human A498 cells assessed as cell growth at 10^-4 M after 48 hrs by sulforhodamine B assay; settings: A498, 48 h, read-out: Activity; summary of the method: as §2
UACC-62 = assay: Growth inhibition of human UACC62 cells assessed as cell growth at 10^-7 M after 48 hrs by sulforhodamine B assay; settings: UACC-62, 48 h, read-out: Activity
HCT-116 [10] = assay: Growth inhibition of human HCT116 cells assessed as cell growth at 10^-6 M after 48 hrs by sulforhodamine B assay; settings: HCT-116, 48 h, read-out: Activity; summary of the method: as §3
HOP-92 = assay: Growth inhibition of human HOP92 cells assessed as cell growth at 10^-7 M after 48 hrs by sulforhodamine B assay; settings: HOP-92, 48 h, read-out: Activity; summary of the method: as §3
SW-620 = assay: Growth inhibition of human SW620 cells assessed as cell growth at 10^-5 M after 48 hrs by sulforhodamine B assay; settings: SW-620, 48 h, read-out: Activity
NCI-H522 [11] = assay: Growth inhibition of human NCI-H522 cells assessed as cell growth at 10^-7 M after 48 hrs by sulforhodamine B assay; settings: NCI-H522, 48 h, read-out: Activity
HOP-62 = assay: Growth inhibition of human HOP62 cells after 48 hrs by sulforhodamine B assay; settings: HOP-62, 48 h; for CC50: read-out: LC50 (the source's name); summary of the method: as §3
SF-539 = assay: Growth inhibition of human SF539 cells assessed as cell growth at 10^-4 M after 48 hrs by sulforhodamine B assay; settings: SF-539, 48 h, read-out: Activity
SN12C [12] = assay: Growth inhibition of human SN12C cells assessed as cell growth at 10^-7 M after 48 hrs by sulforhodamine B assay; settings: read-out: Activity
CAKI-1 [13] = assay: Growth inhibition of human CAKI-1 cells after 48 hrs by sulforhodamine B assay; settings: CAKI-1, 48 h, read-out: LC50 (the source's name); summary of the method: as §1
[14] = Growth inhibition of human NCI-ADR-RES cells assessed as cell growth at 10^-8 M after 48 hrs by sulforhodamine B assay; settings: read-out: Activity
SNB-19 [15] = assay: Growth inhibition of human SNB19 cells assessed as cell growth at 10^-4 M after 48 hrs by sulforhodamine B assay; settings: SNB-19, 48 h, read-out: Activity
OVCAR-5 [16] = assay: Growth inhibition of human OVCAR5 cells assessed as cell growth at 10^-5 M after 48 hrs by sulforhodamine B assay; settings: OVCAR-5, 48 h, read-out: Activity
M14 [17] = assay: Growth inhibition of human M14 cells after 48 hrs by sulforhodamine B assay; settings: M14, 48 h, read-out: LC50 (the source's name); summary of the method: as §1
RPMI-8226 = assay: Growth inhibition of human RPMI8226 cells after 48 hrs by sulforhodamine B assay; settings: RPMI-8226, 48 h; for CC50: read-out: LC50 (the source's name)
Summary of the method: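 Leukemia suspension cells in RPMI 1640 with 5% FBS and 2 mM L-glutamine were plated at 5000–40,000 cells/well and grown 24 h. Five concentrations (0.01–100 µM) were given for 48 h at 37 °C. Settled cells were fixed with 80% TCA (16% final) and SRB-stained, read at 515 nm. GI50 came from dose–response curves against time-zero and control plates.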

Structure (SMILES) | growth at 0.01 µM (NCI-H522 [1]) [%] | TGI (OVCAR-5 [2]) [µM] | CC50 (OVCAR-5 [2]) [µM] | growth at 1 µM (SF-268) [%] | growth at 0.1 µM (U-251) [%] | TGI (NCI-H23 [3]) [µM] | CC50 (NCI-H23 [3]) [µM] | growth at 0.01 µM (M14 [4]) [%] | growth at 1 µM (SN12C [5]) [%] | growth at 1 µM (CAKI-1 [6]) [%] | growth at 100 µM (NCI-H23 [7]) [%] | growth at 10 µM (NCI-H322M) [%] | growth at 0.1 µM (HCT-116 [8]) [%] | growth at 1 µM (SNB-19 [9]) [%] | growth at 100 µM (A498) [%] | growth at 0.1 µM (UACC-62) [%] | growth at 1 µM (HCT-116 [10]) [%] | growth at 0.1 µM (HOP-92) [%] | growth at 10 µM (SW-620) [%] | growth at 0.1 µM (NCI-H522 [11]) [%] | further results
O=S(=O)(Nc1ccc(Cl)cc1)c1ccc2nc(-c3ccccc3)c(-c3ccccc3)nc2c1 | 93 | > 100 | > 100 | 93 | 94 | > 100 | > 100 | 95 | 93 | 89 | 72 | 37 | 90 | 89 | 61 | 87 | 80 | 92 | 14 | 90 | GI50 (HOP-62): 3.95 µM; TGI (HOP-62): > 100 µM; CC50 (HOP-62): > 100 µM; growth at 100 µM (SF-539): 73%; growth at 0.1 µM (SN12C [12]): 96%; CC50 (CAKI-1 [13]): > 100 µM; growth at 0.01 µM [14]: 99%; growth at 100 µM (SNB-19 [15]): 83%; growth at 10 µM (OVCAR-5 [16]): 6%; CC50 (M14 [17]): > 100 µM; GI50 (RPMI-8226): 1.43 µM; CC50 (RPMI-8226): > 100 µM
O=S(=O)(Nc1ccccn1)c1ccc2nc(-c3ccccc3)c(-c3ccccc3)nc2c1 | 89 | > 100 | > 100 | 99 | 97 | > 100 | > 100 | 96 | 91 | 102 | 42 | 35 | 87 | 87 | 49 | 92 | 75 | 92 | 14 | 88 | GI50 (NCI-H23 [3]): 2.45 µM; GI50 (HOP-62): 4.54 µM; TGI (HOP-62): > 100 µM; CC50 (HOP-62): > 100 µM; growth at 100 µM (SF-539): 54%; growth at 0.1 µM (SN12C [12]): 93%; CC50 (CAKI-1 [13]): > 100 µM; growth at 0.01 µM [14]: 101%; growth at 100 µM (SNB-19 [15]): 62%; growth at 10 µM (OVCAR-5 [16]): 8%; CC50 (M14 [17]): > 100 µM; GI50 (RPMI-8226): 1.11 µM; CC50 (RPMI-8226): > 100 µM
